# From ChEMBL document CHEMBL3734651, “Synthesis of dihydropyrimidine α,γ-diketobutanoic acid derivatives targeting HIV integrase” (Eur J Med Chem, 2015)
# Assays:
# [1] = molecular target: T1, Human immunodeficiency virus type 1 integrase (Human immunodeficiency virus 1, UniProt Q7ZJM1); assay: Inhibition of recombinant HIV-1 integrase 3'-processing activity expressed in Escherichia coli BL21(DE3) cells using 32P-labeled DNA substrate after 1 hr by densitometric analysis
# Summary of the method: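 Reaction run 1 h at 37 °C, then stopped with an equal volume of formamide loading buffer containing 1% SDS, 0.25% bromophenol blue and xylene cyanol. Products resolved on 16% denaturing polyacrylamide sequencing gels; dried gels imaged. Value reported as the concentration giving 50% inhibition.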
# [2] = molecular target: T1, Human immunodeficiency virus type 1 integrase; assay: Inhibition of recombinant HIV-1 integrase stand transfer activity expressed in Escherichia coli BL21(DE3) cells using 32P-labeled DNA substrate after 1 hr by densitometric analysis
# [3] = test system: Human immunodeficiency virus 1; assay: Antiviral activity against HIV1 infected in human peripheral blood mononuclear cells assessed as inhibition of reverse transcriptase activity incubated for 6 days; assay type: functional, organism-based; settings: Human immunodeficiency virus 1, 144 h
# [4] = (§1) Cytotoxicity against human PBMC assessed as reduction in cell growth incubated for 5 days by CellTiter 96 AQueous One Solution cell proliferation assay; assay type: cell-based; settings: PBMC (peripheral blood mononuclear cells)
# [5] = (§2) Cytotoxicity against human CEM cells assessed as reduction in cell growth incubated for 5 days by CellTiter 96 AQueous One Solution cell proliferation assay; assay type: cell-based, CCRF-CEM; settings: CEM (CCRF-CEM) cells
# [6] = (§3) Cytotoxicity against African green monkey Vero cells assessed as reduction in cell growth incubated for 5 days by CellTiter 96 AQueous One Solution cell proliferation assay; assay type: cell-based; settings: chlorocebus sabaeus, Vero cells
# PBMC = assay: as §1; assay type: cell-based; settings: pbmc, 120 h
# CCRF-CEM = assay: as §2; assay type: cell-based; settings: ccrf-cem, 120 h
# Vero = assay: as §3; assay type: cell-based; settings: chlorocebus sabaeus, vero, 120 h
# T1 sequence (Q7ZJM1 whole entry): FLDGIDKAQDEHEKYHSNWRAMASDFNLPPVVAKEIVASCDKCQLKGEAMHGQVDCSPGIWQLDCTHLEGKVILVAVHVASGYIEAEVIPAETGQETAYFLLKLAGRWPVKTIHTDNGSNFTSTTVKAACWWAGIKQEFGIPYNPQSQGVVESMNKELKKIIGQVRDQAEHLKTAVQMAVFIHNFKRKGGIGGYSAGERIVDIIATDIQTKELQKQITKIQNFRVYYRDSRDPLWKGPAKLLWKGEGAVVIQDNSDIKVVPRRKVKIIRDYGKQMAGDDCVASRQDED
Structure (SMILES),IC50 [1] [µM],IC50 [2] [nM],also measured
CCOC(=O)c1c(-c2ccccc2)nc(=O)n(Cc2ccc(C(=O)/C=C(\O)C(=O)O)cc2)c1C,> 111,2400,
CCOC(=O)c1c(-c2ccc(F)cc2)nc(=O)n(Cc2ccc(C(=O)/C=C(\O)C(=O)O)cc2)c1-c1ccccc1,16.6,2400,
CCOC(=O)c1c(-c2ccc(F)cc2)nc(=O)n(Cc2ccc(C(=O)/C=C(\O)C(=O)O)cc2)c1C(C)C,40,3600,
CCOC(=O)c1c(-c2ccc(OC)cc2)nc(=O)n(Cc2ccc(C(=O)/C=C(\O)C(=O)OC(C)C)cc2)c1-c1ccccc1,,,EC50 [3]: 80.6 µM; CC50 at 120 h [4]: > 100 µM; CC50 at 120 h [5]: 25.3 µM; CC50 at 120 h [6]: > 100 µM
CCOC(=O)c1c(-c2ccccc2)nc(SCc2ccc(C(=O)/C=C(\O)C(=O)O)cc2)nc1-c1ccc(F)cc1,22,2800,
CCOC(=O)c1c(-c2ccccc2)nc(SCc2ccc(C(=O)/C=C(\O)C(=O)O)cc2)nc1-c1ccc(OC)cc1,23,1200,
CCOC(=O)c1c(-c2ccccc2)nc(=O)n(Cc2ccc(C(=O)/C=C(\O)C(=O)O)cc2)c1-c1ccccc1,18.4,2000,
CCOC(=O)c1c(Cc2ccccc2)nc(=O)n(Cc2ccc(C(=O)/C=C(\O)C(=O)OC(C)C)cc2)c1C,,,EC50 [3]: 17.2 µM; CC50 (PBMC): 77 µM; CC50 (CCRF-CEM): 7.3 µM; CC50 (Vero): 32.9 µM
CCOC(=O)c1c(-c2ccc(F)cc2)nc(=O)n(Cc2ccc(C(=O)/C=C(\O)C(=O)O)cc2)c1C,17.4,1300,
CCOC(=O)c1c(-c2ccccc2)nc(=O)n(Cc2ccc(C(=O)/C=C(\O)C(=O)O)cc2)c1C(C)C,37.5,2300,
CCOC(=O)c1c(-c2ccccc2)nc(SCc2ccc(C(=O)/C=C(\O)C(=O)O)cc2)nc1-c1ccccc1,30,6100,
CCOC(=O)c1c(CC)nc(SCc2ccc(C(=O)/C=C(\O)C(=O)O)cc2)nc1-c1ccc(OC)cc1,30.7,2270,
CCOC(=O)c1c(CC)nc(SCc2ccc(C(=O)/C=C(\O)C(=O)O)cc2)nc1-c1ccc(F)cc1,29.3,920,
CCOC(=O)c1c(-c2ccc(OC)cc2)nc(=O)n(Cc2ccc(C(=O)/C=C(\O)C(=O)O)cc2)c1CC,72,5600,
CCOC(=O)c1c(CC)nc(SCc2ccc(C(=O)/C=C(\O)C(=O)O)cc2)nc1-c1ccccc1,21.1,2230,
CCOC(=O)c1c(-c2ccc(F)cc2)nc(=O)n(Cc2ccc(C(=O)/C=C(\O)C(=O)O)cc2)c1CC,35,1100,
CCOC(=O)c1c(-c2cc(C)cc(C)c2)nc(=O)n(Cc2ccc(C(=O)/C=C(\O)C(=O)O)cc2)c1-c1ccccc1,16.3,1300,
CCOC(=O)c1c(-c2ccccc2)nc(=O)n(Cc2ccc(C(=O)/C=C(\O)C(=O)O)cc2)c1CC,19.1,640,
CCOC(=O)c1c(-c2ccc(OC)cc2)nc(=O)n(Cc2ccc(C(=O)/C=C(\O)C(=O)O)cc2)c1-c1ccccc1,17.2,1900,
CCOC(=O)c1c(Cc2ccccc2)nc(=O)n(Cc2ccc(C(=O)/C=C(\O)C(=O)O)cc2)c1C,16.9,190,
CCOC(=O)c1c(CC)nc(SCc2ccc(C(=O)/C=C(\O)C(=O)OC(C)C)cc2)nc1-c1ccc(F)cc1,,,EC50 [3]: 25.6 µM; CC50 (PBMC): 43.2 µM; CC50 (CCRF-CEM): 5.2 µM; CC50 (Vero): 39.5 µM
CCOC(=O)c1c(-c2ccccc2)nc(=O)n(Cc2ccc(Cc3cccc(C(=O)/C=C(\O)C(=O)OC(C)C)c3)cc2)c1CC,,,EC50 [3]: 36.8 µM; CC50 at 120 h [4]: 47.6 µM; CC50 at 120 h [5]: 8.9 µM; CC50 at 120 h [6]: > 100 µM
CCOC(=O)c1c(-c2ccccc2)nc(=O)n(Cc2ccc(C(=O)/C=C(\O)C(=O)OC(C)C)cc2)c1CC,,,EC50 [3]: > 100 µM; CC50 (PBMC): > 100 µM; CC50 (CCRF-CEM): 21.4 µM; CC50 (Vero): > 100 µM
CCOC(=O)c1c(-c2ccc(OC)cc2)nc(=O)n(Cc2ccc(C(=O)/C=C(\O)C(=O)O)cc2)c1C(C)C,19.2,3300,
Cc1cn([C@H]2C[C@H](N=[N+]=[N-])[C@@H](CO)O2)c(=O)[nH]c1=O [ZIDOVUDINE],,,CC50 at 120 h [4]: > 100 µM; CC50 (CCRF-CEM): 56.1 µM; CC50 (Vero): 39.5 µM
